We go through five compounds from ChEMBL document CHEMBL3244125, “In vivo inhibitors of Escherichia coli phenylalanyl-tRNA synthetase” (J Med Chem, 1979).

Activity calls are given as the source filed them. The rule behind the calls is not given here.

Experiment [1] in a line: Inhibition of rel+ Escherichia coli B Phe-tRNA synthetase using L-[3H]-phenylalanine as substrate by scintillation counting analysis.
Experiment [2] is described as follows: Inhibition of Phe-tRNA synthetase in rel+ Escherichia coli B assessed as growth inhibition. The essentials: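 E. coli B/r in exponential growth (A600 ≈ 0.3) in basal salts medium (0.2% glucose, phosphate, MgSO4, (NH4)2SO4) was diluted into medium with a range of inhibitor levels. It was incubated at 37 °C for about three generations, until controls reached A600 0.4–0.45. Growth was read at 600 nm as % of control turbidity, and IC50 was taken from % inhibition versus concentration plots.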

Experiment [3] has as its system Escherichia coli B. Description: Ratio of IC50 for inhibition of Phe-tRNA synthetase in rel+ Escherichia coli B assessed as growth inhibition to Ki for inhibition of rel+ Escherichia coli B Phe-tRNA synthetase using L-[3H]-phenylalanine as substrate.
Experiment [4] concerns Escherichia coli B. In words: Inhibition of Phe-tRNA synthetase in rel+ Escherichia coli B assessed as growth inhibition at IC50 in presence of 2.5 mM L-Phe. The essentials:
(§1)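 Reversal assay in E. coli B/r. Exponential culture (A600 ≈ 0.3) in basal salts glucose minimal medium was diluted into medium holding the specified amino acid plus inhibitor, at 37 °C. Controls had no inhibitor. Growth was read turbidimetrically at 600 nm after about three generations, as % inhibition relative to control.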

In experiment [5] the target is Isoleucine--tRNA ligase (Escherichia coli K-12) (UniProt P00956). Description: Inhibition of Ile-tRNA synthetase in rel+ Escherichia coli B assessed as tRNA-Ile level at 9.2 uM at 37 degC after 30 mins in absence of casamino acid supplement in tris-glucose minimal media (reference value: 40%).
Sequence of Isoleucine--tRNA ligase (Escherichia coli K-12) (P00956 whole entry): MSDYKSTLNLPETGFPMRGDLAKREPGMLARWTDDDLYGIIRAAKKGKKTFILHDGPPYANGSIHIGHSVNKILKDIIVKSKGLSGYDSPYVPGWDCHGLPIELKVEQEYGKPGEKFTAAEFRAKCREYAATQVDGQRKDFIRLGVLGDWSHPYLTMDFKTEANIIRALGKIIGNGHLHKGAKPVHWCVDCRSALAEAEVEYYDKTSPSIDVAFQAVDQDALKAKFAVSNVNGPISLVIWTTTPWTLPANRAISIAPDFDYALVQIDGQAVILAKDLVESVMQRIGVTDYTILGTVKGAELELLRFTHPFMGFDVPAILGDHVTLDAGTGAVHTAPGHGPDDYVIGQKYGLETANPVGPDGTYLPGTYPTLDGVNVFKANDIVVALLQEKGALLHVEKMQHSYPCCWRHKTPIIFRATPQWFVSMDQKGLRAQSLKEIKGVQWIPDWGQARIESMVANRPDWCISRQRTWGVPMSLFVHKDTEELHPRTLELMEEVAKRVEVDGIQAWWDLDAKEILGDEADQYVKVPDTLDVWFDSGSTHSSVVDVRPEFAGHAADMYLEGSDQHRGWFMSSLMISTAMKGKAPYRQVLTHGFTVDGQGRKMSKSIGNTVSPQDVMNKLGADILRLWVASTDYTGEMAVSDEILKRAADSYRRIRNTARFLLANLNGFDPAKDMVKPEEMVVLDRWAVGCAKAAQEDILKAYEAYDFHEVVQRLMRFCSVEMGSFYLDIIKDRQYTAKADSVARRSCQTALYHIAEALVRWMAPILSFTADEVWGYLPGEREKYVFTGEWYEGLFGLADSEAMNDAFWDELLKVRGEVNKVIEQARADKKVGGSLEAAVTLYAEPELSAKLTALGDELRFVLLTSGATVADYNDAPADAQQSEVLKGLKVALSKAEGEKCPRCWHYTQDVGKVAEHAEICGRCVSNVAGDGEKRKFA
The test system of experiment [6] is Escherichia coli B. In words: Inhibition of Phe-tRNA synthetase in rel+ Escherichia coli B assessed as tRNA-Phe level at 230 uM at 37 degC after 30 mins in presence of casamino acid supplement in tris-glucose minimal media (reference value: 90%).
Experiment [7] has as its system Escherichia coli B. Description: Inhibition of Val-tRNA synthetase in rel+ Escherichia coli B assessed as tRNA-val level at 230 uM at 37 degC after 30 mins in presence of casamino acid supplement in tris-glucose minimal media (reference value: 100%).
Experiment [8] has as its target Isoleucine--tRNA ligase (Escherichia coli K-12) (UniProt P00956). In words: Inhibition of Ile-tRNA synthetase in rel+ Escherichia coli B assessed as tRNA-Ile level at 230 uM at 37 degC after 30 mins in presence of casamino acid supplement in tris-glucose minimal media (reference value: 50%).
Experiment [9] has as its system Escherichia coli. Description: Inhibition of Phe-tRNA synthetase in Escherichia coli NP29 assessed as formation of [32P]ppGpp at 230 uM at 30 degC measured every 1 min by scintillation counting analysis. The essentials: (§2)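 Exponential cultures in Tris-glucose minimal medium were labeled with carrier-free [32P]phosphate at least 30 min before inhibitor. Four to five 25 µL aliquots were taken at about 1-min intervals into ice-cold 2 M formic acid and held 30 min at 0 °C. Extracts were run on PEI-cellulose TLC in 1.5 M KH2PO4 pH 3.4. ppGpp spots were located by autoradiography and counted. Initial rate was taken as the linear increase over time.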

Experiment [10] relates to Escherichia coli B. Description: Inhibition of Phe-tRNA synthetase in rel+ Escherichia coli B assessed as formation of [32P]ppGpp at 4.6 uM at 37 degC measured every 1 min by scintillation counting analysis in absence of casamino acid supplement in tris-glucose minimal media. The procedure, abridged:
as §2

Experiment [11] deals with Escherichia coli B. Description: Inhibition of Phe-tRNA synthetase in rel+ Escherichia coli B assessed as formation of [32P]ppGpp at 9.2 uM at 37 degC measured every 1 min by scintillation counting analysis in absence of casamino acid supplement in tris-glucose minimal media. The essentials: as §2
Experiment [12] deals with Escherichia coli B. Description: Inhibition of Phe-tRNA synthetase in rel+ Escherichia coli B assessed as formation of [32P]ppGpp at 23 uM at 37 degC measured every 1 min by scintillation counting analysis in absence of casamino acid supplement in tris-glucose minimal media. The essentials: as §2
Experiment [13] has as its system Escherichia coli B. In words: Inhibition of Phe-tRNA synthetase in rel+ Escherichia coli B assessed as formation of [32P]ppGpp at 230 uM at 37 degC measured every 1 min by scintillation counting analysis in absence of casamino acid supplement in tris-glucose minimal media. The procedure, abridged:
as §2

Experiment [14] has as its system Escherichia coli B. In words: Inhibition of Phe-tRNA synthetase in rel+ Escherichia coli B assessed as formation of [32P]ppGpp at 230 uM at 37 degC measured every 1 min by scintillation counting analysis in presence of casamino acid supplement in tris-glucose minimal media. The essentials: as §2
Experiment [15] concerns Escherichia coli B. Description: Inhibition of Phe-tRNA synthetase in rel+ Escherichia coli B assessed as formation of [32P]ppGpp at 92 uM measured every 1 min by scintillation counting analysis. The essentials:
as §2

In experiment [16] the test system is Escherichia coli B. Description: Inhibition of Phe-tRNA synthetase in rel+ Escherichia coli B assessed as growth inhibition at 92 uM. The procedure, abridged: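 E. coli B/r in log phase at 37 °C, with inhibitor added at a set time. Cell density was followed turbidimetrically at 600 nm alongside ppGpp and RNA synthesis measurements.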
Experiment [17] has as its system Escherichia coli B. Description: Inhibition of Phe-tRNA synthetase in rel+ Escherichia coli B assessed as [3H]-RNA synthesis at 92 uM after 5 mins by scintillation counting analysis in presence of [5-3H]-Uracil. The essentials:
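E. coli B/r in exponential growth was labeled with [5-3H]uracil (75 Ci/mol). At intervals, 25 µL culture was put into 1 mL ice-cold trichloroacetic acid for 5 min at 0 °C. Samples were filtered on glass-fibre filters, washed with cold TCA then 95% ethanol, and counted by scintillation.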

The nature of experiment [18]: Inhibition of Phe-tRNA synthetase in rel+ Escherichia coli B assessed as reduction of tRNA-Phe level after 30 mins.
Experiment [19] concerns Escherichia coli B. Description: Inhibition of Phe-tRNA synthetase in rel+ Escherichia coli B assessed as half maximal rate of [32P]ppGpp formation at 70 uM measured every 1 min by scintillation counting analysis. The essentials:
as §2

For experiment [20], the system named is Escherichia coli B. Description: Inhibition of Phe-tRNA synthetase in rel+ Escherichia coli B assessed as growth inhibition at IC50 in presence of Ser. The procedure, abridged: as §1
Experiment [21] concerns Escherichia coli B. In words: Inhibition of Phe-tRNA synthetase in rel+ Escherichia coli B assessed as growth inhibition at IC50 in presence of Tyr. The essentials: as §1
The test system of experiment [22] is Escherichia coli B. In words: Inhibition of Phe-tRNA synthetase in rel+ Escherichia coli B assessed as growth inhibition at IC50 in presence of Ile. The procedure, abridged: as §1
Experiment [23] relates to Escherichia coli B. In words: Inhibition of Phe-tRNA synthetase in rel+ Escherichia coli B assessed as growth inhibition at IC50 in presence of Pro. The essentials: as §1
Experiment [24] relates to Escherichia coli B. In words: Inhibition of Phe-tRNA synthetase in rel+ Escherichia coli B assessed as growth inhibition at IC50 in presence of Val. The procedure, abridged:
as §1

The test system of experiment [25] is Escherichia coli. Description: Inhibition of Phe-tRNA synthetase in Escherichia coli NP29 assessed as tRNA-Phe level at 230 uM at 30 degC after 30 mins (reference value: 70%). The procedure, abridged: (§3)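 Temperature-sensitive Val-tRNA synthetase strain NP29, grown at 30 °C in Tris-glucose minimal medium with 0.2% casamino acids. Inhibitor was added during log growth and the control was kept at 30 °C. After 30 min, cells were quenched with ice and NaN3 and disrupted. Aminoacyl-tRNA was measured by periodate oxidation (1 mM) or Tris-HCl pH 8.0 stripping, with purified synthetases.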

The subject of experiment [26] is Escherichia coli. In words: Inhibition of Val-tRNA synthetase in Escherichia coli NP29 assessed as tRNA-val level at 230 uM at 30 degC after 30 mins (reference value: 30%). The essentials: as §3
For experiment [27], the target named is Isoleucine--tRNA ligase (Escherichia coli K-12) (UniProt P00956). In words: Inhibition of Ile-tRNA synthetase in Escherichia coli NP29 assessed as tRNA-Ile level at 230 uM at 30 degC after 30 mins (reference value: 40%). The procedure, abridged:
as §3

For experiment [28], the system named is Escherichia coli B. Description: Inhibition of rel+ Phe-tRNA synthetase in Escherichia coli B assessed as tRNA-Phe level at 4.6 uM at 37 degC after 30 mins in absence of casamino acid supplement in tris-glucose minimal media (reference value: 60%).
Experiment [29] addresses Isoleucine--tRNA ligase (Escherichia coli K-12) (UniProt P00956). Description: Inhibition of Ile-tRNA synthetase in rel+ Escherichia coli B assessed as tRNA-Ile level at 4.6 uM at 37 degC after 30 mins in absence of casamino acid supplement in tris-glucose minimal media (reference value: 40%).
The test system of experiment [30] is Escherichia coli B. Description: Inhibition of Phe-tRNA synthetase in rel+ Escherichia coli B assessed as tRNA-Phe level at 23 uM at 37 degC after 30 mins in absence of casamino acid supplement in tris-glucose minimal media (reference value: 60%).
Experiment [31] addresses Isoleucine--tRNA ligase (Escherichia coli K-12) (UniProt P00956). Description: Inhibition of Ile-tRNA synthetase in rel+ Escherichia coli B assessed as tRNA-Ile level at 23 uM at 37 degC after 30 mins in absence of casamino acid supplement in tris-glucose minimal media (reference value: 40%).
Experiment [32] has as its system Escherichia coli B. Description: Inhibition of Phe-tRNA synthetase in rel+ Escherichia coli B assessed as tRNA-Phe level at 230 uM at 37 degC after 30 mins in absence of casamino acid supplement in tris-glucose minimal media (reference value: 60%).
The subject of experiment [33] is Escherichia coli B. In words: Inhibition of Val-tRNA synthetase in rel+ Escherichia coli B assessed as tRNA-val level at 230 uM at 37 degC after 30 mins in absence of casamino acid supplement in tris-glucose minimal media.
Experiment [34] concerns the target Isoleucine--tRNA ligase (Escherichia coli K-12) (UniProt P00956). In words: Inhibition of Ile-tRNA synthetase in rel+ Escherichia coli B assessed as tRNA-Ile level at 230 uM at 37 degC after 30 mins in absence of casamino acid supplement in tris-glucose minimal media (reference value: 40%).
Experiment [35] deals with Escherichia coli B. Description: Inhibition of Phe-tRNA synthetase in rel+ Escherichia coli B assessed as tRNA-Phe level at 9.2 uM at 37 degC after 30 mins in absence of casamino acid supplement in tris-glucose minimal media (reference value: 60%).

In experiment [1], `c1ccc(CCNCc2ccccc2)cc1` returned a Ki of 0.67 µM. Also, in [2], the IC50 was 77 µM. In addition, in the experiment on Escherichia coli B [3], the Ratio turned out to be 115. In the experiment with Escherichia coli B [4], the inhibition entry is “inactive”.

In the case of `C[C@@H](Cc1ccccc1)NCc1ccccc1`, in [1], the inhibitory constant (Ki) was determined as 5.6 µM. Further, in experiment [2], the concentration for half-maximal inhibition (IC50) worked out at 590 µM. For the same compound, in the experiment on Escherichia coli B [3], the Ratio amounted to 105. The inhibition entry in the experiment on Escherichia coli B [4] is “inactive”.

In experiment [1], `OC[C@@H](Cc1ccccc1)NCc1ccccc1` came in with an inhibition constant (Ki) of 0.77 µM. Moreover, in experiment [2], the 50% inhibitory concentration (IC50) is 82 µM. In addition, the Ratio with Escherichia coli B [3] was found to be 106. Besides, the inhibition entry in the experiment on Escherichia coli B [4] was “inactive”.

`NCCc1ccccc1` [PHENETHYLAMINE]: the inhibition constant (Ki) in experiment [1] is 93 µM. Moreover, the IC50 in experiment [2] turned out to be 10900 µM. Further, the Ratio in the experiment with Escherichia coli B [3] amounted to 117.

On to `C[C@H](Cc1ccccc1)NCc1ccccc1` [N-BENZYLAMPHETAMINE], for which the inhibition came out at 40% in [5]; 15% with Escherichia coli B [6]; 100% in the experiment on Escherichia coli B [7]; 55% in experiment [8]; 5% in the experiment with Escherichia coli [25]; 95% in the experiment on Escherichia coli [26]. The inhibition was 45% in experiment [27]; 45% in the experiment on Escherichia coli B [28]; 40% in experiment [29]; 20% with Escherichia coli B [30]; 45% in [31]; 10% with Escherichia coli B [32]. Moreover, the figures for the inhibition (with Escherichia coli B [33]; in [34]; in the experiment with Escherichia coli B [35]) were 100%, 45% and 35%, respectively. The inhibition entry in the experiment with Escherichia coli [9], in the experiment with Escherichia coli B [10], in the experiment with Escherichia coli B [11], in the experiment on Escherichia coli B [12], in the experiment on Escherichia coli B [13] and in the experiment with Escherichia coli B [14] was “Active” throughout. Also, the inhibition entry with Escherichia coli B [15], with Escherichia coli B [16], in the experiment on Escherichia coli B [17], in the experiment with Escherichia coli B [19], in the experiment on Escherichia coli B [20] and with Escherichia coli B [21] was “Active” each time. In addition, the inhibition result with Escherichia coli B [22], in the experiment with Escherichia coli B [23] and in the experiment with Escherichia coli B [24] was “Active” throughout. The results for the concentration for half-maximal inhibition (IC50) in [18] and in [2] were 13 µM and 15 µM, respectively. Further, the affinity in experiment [1], expressed as Ki, was 0.14 µM. Besides, the Ratio in the experiment on Escherichia coli B [3] was determined as 107. Moreover, the inhibition result with Escherichia coli B [4] is “inactive”.

As a reminder, the Ki is the dissociation constant of the complex between target and ligand, obtained from inhibition or displacement. As a reminder, the IC50 is the midpoint of a concentration-inhibition curve. As a reminder, the inhibition is the percentage by which the read-out fell short of the control.
